Values after ≈ are worked out from the molar mass of the structure shown. Active and inactive are the calls of the source. The rule behind the calls is not given here.
How the values were obtained:
HeLa [1] = experiment: Cytotoxicity against human HeLa cells at 100 ug/ml […] by MTT assay; format: cell-based
BT-549 [2] = experiment: Cytotoxicity against human BT549 cells at 100 ug/ml […] by MTT assay; format: cell-based
Rattus norvegicus [3] = experiment: Antiinflammatory activity in albino rat assessed as inhibition of carrageenan-induced paw edema at 100 mg/kg, po administered 1 hr prior to carrageenan-challenge measured after 3 hrs relative to control; format: functional
How it was run: (§1)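 Charles Foster albino rats of either sex (150–200 g, pregnant females excluded), six per group, dosed orally; 1 h later 0.2 mL of 1% carrageenan in 0.9% NaCl injected into right hind paw subplantar tissue. Paw volume read by plethysmometer at injection and 3 h later. Control group received carrageenan only. % inhibition = 1–Dt/Dc×100. Mean ± S.D.; one-way ANOVA with Tukey's test.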

Rattus norvegicus [4] = experiment: Antiinflammatory activity in albino rat assessed as inhibition of carrageenan-induced paw edema at 10 mg/kg, po administered 1 hr prior to carrageenan-challenge measured after 3 hrs relative to control; format: functional; how it was run: as §1
[5] = Antitumor activity against mouse EAC […] Swiss albino mouse assessed as increase in life span at 100 mg/kg, ip relative to vehicle-treated control; format: functional, Ehrlich; conditions: route intraperitoneal
How it was run: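 Female Swiss albino mice (6–8 weeks), six per group, inoculated i.p. on day 0 with 1×10⁶ viable EAC cells from donor ascites. Drug suspended in 0.25% CMC, given i.p. at 0.1 ml/10 g on days 10–14. Survival was monitored twice daily for 44 days. ILS(%) = [(MST treated/MST control) − 1]×100, where MST is total days survived divided by the number of animals.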

[6] = Antitumor activity against mouse EAC […] Swiss albino mouse assessed as change in body weight at 100 mg/kg, ip administered on day 10 measured on day 15 (reference value: 22.03 +/- 1.67%); format: functional, Ehrlich; conditions: route intraperitoneal
[7] = Antitumor activity against mouse EAC […] Swiss albino mouse assessed as change in body weight at 100 mg/kg, ip administered everyday from day 10 to day 14 measured on day 12 (reference value: 22.03 +/- 1.67%); format: functional, Ehrlich; conditions: route intraperitoneal
COLO 205 [8] = experiment: Inhibition of NF-kappaB in human COLO205 cells assessed as Bax up-regulation at IC50 after 48 hrs by RT-PCR analysis; format: cell-based
How it was run: (§2)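 About 4x10⁶ COLO-205 cells/well treated at IC₅₀ dose for 48 h. Total RNA extracted with TRI Reagent and quantified. Bcl-2 and Bax measured by RT-PCR against GAPDH (40 cycles: 94 °C, 55 °C, 72 °C). Products run on 1.5% agarose gel and quantified by band densitometry.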

COLO 205 [9] = experiment: Inhibition of NF-kappaB in human COLO205 cells assessed as Bcl-2 down regulation at IC50 after 48 hrs by RT-PCR analysis; format: cell-based; how it was run: as §2
COLO 205 [10] = experiment: Induction of apoptosis in human COLO205 cells assessed as zeiosis at IC50 after 48 hrs by Hoechst 33258 staining-based inverted microscopic analysis; format: functional, cell-based
How it was run: (§3)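 COLO-205 cells seeded at 10⁵ cells/ml and grown to 70-80% confluency. Treated at IC₅₀ dose for 48 h. Fixed in 4% formaldehyde for 30 min at room temperature, stained with Hoechst 33258 for 15 min, washed three times with PBS. Imaged by inverted fluorescence microscope (excitation 340-380 nm, emission 465 nm) at 400x and scored for nuclear morphology.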

COLO 205 [11] = experiment: Induction of apoptosis in human COLO205 cells assessed as karyopyknosis at IC50 after 48 hrs by Hoechst 33258 staining-based inverted microscopic analysis; format: functional, cell-based; how it was run: as §3
COLO 205 [12] = experiment: Induction of apoptosis in human COLO205 cells assessed as nuclear fragmentation at IC50 after 48 hrs by Hoechst 33258 staining-based inverted microscopic analysis; format: functional, cell-based; how it was run: as §3
COLO 205 [13] = experiment: Induction of apoptosis in human COLO205 cells assessed as late apoptotic cells at IC50 after 48 hrs by acridine orange-ethidium bromide staining assay; format: functional, cell-based
How it was run: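 COLO-205 cells seeded at 10⁵ cells/ml, grown 24 h, then treated at IC₅₀ dose for 48 h. Floating and trypsinized adherent cells pooled, spun at 129 g for 5 min and washed in PBS. Stained with 1:1 acridine orange/ethidium bromide and viewed by fluorescence microscopy at 400x (green viable, orange-red apoptotic).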

ACHN = experiment: Cytotoxicity against human ACHN cells […] by MTT assay; format: functional, cell-based
COLO 205 [14] = experiment: Cytotoxicity against human COLO205 cells […] by MTT assay; format: functional, cell-based
HeLa [15] = experiment: Cytotoxicity against human HeLa cells after 24 hrs by MTT assay; format: functional, cell-based
BT-549 [16] = experiment: Cytotoxicity against human BT549 cells after 24 hrs by MTT assay; format: functional, cell-based; conditions: BT-549, 24 h

Structure (SMILES)	Activity (HeLa [1])	Activity (BT-549 [2])	inhibition in vivo at 100 mg/kg (Rattus norvegicus [3])	also measured
Cc1cc(=O)[nH]c2cc(N3C(=O)CSC3c3ccc(N(C)C)cc3)ccc12 (centres undefined)	33.267%	29.327%	13.3%	
Cc1cc(=O)[nH]c2cc(N3C(=O)CSC3c3ccco3)ccc12 (centres undefined)	41.188%	49.658%	5.16%	
COc1ccc(C2SCC(=O)N2c2ccc3c(C)cc(=O)[nH]c3c2)cc1OC (centres undefined)	30.492%	31.737%	20.6%	
Cc1cc(=O)[nH]c2cc(N3C(=O)CSC3c3ccccn3)ccc12 (centres undefined)	20%	18.028%	7.5%	
COc1cc(C2SCC(=O)N2c2ccc3c(C)cc(=O)[nH]c3c2)ccc1O (centres undefined)	41.028%	54.11%	12.4%	
Cc1ccc(C2SCC(=O)N2c2ccc3c(C)cc(=O)[nH]c3c2)s1 (centres undefined)	31.485%	22.023%	15.8%	
Cc1cc(=O)[nH]c2cc(N3C(=O)CSC3c3ccccc3Cl)ccc12 (centres undefined)	52.496%	61.394%	14.5%	
Cc1cc(=O)[nH]c2cc(N3C(=O)CSC3c3ccccc3O)ccc12 (centres undefined)	43.168%	44.328%	16.4%	
COc1ccc2c(c1)c(CC(=O)O)c(C)n2C(=O)c1ccc(Cl)cc1 [INDOMETHACIN]				inhibition in vivo at 10 mg/kg (Rattus norvegicus [4]): 33.2%
Cc1cc(=O)[nH]c2cc(N3C(=O)CSC3N3CCCCC3)ccc12 (centres undefined)	29.394%	31.949%	2.77%	
Cc1cc(=O)[nH]c2cc(N3C(=O)CSC3c3ccc(F)cc3)ccc12 (centres undefined)	14.231%	43.311%	19%	
Cc1cc(=O)[nH]c2cc(N3C(=O)CSC3c3cccc(O)c3)ccc12 (centres undefined)	71.485%	18.522%	14.3%	
Cc1cc(=O)[nH]c2cc(N3C(=O)CSC3c3cccc(Cl)c3)ccc12 (centres undefined)	44.158%	44.849%	23.3%	
Cc1cc(=O)[nH]c2cc(N3C(=O)CSC3c3ccccc3F)ccc12 (centres undefined)	59.6%	40.062%	20.4%	
Cc1cc(=O)[nH]c2cc(N3C(=O)CSC3c3ccc(Cl)cc3)ccc12 (centres undefined)	20.198%	46.201%	13%	
Cc1cc(=O)[nH]c2cc(N3C(=O)CSC3c3ccc(Br)o3)ccc12 (centres undefined)	31.332%	42.357%	23.3%	
Cc1cc(=O)[nH]c2cc(N3C(=O)CSC3c3cccc(F)c3)ccc12 (centres undefined)	52.738%	50.052%	23.6%	

Structure (SMILES)	Activity (HeLa [1])	Activity (BT-549 [2])	inhibition in vivo at 100 mg/kg (Rattus norvegicus [3])	also measured
Cc1cc(=O)[nH]c2cc(N3C(=O)CSC3c3cccs3)ccc12 (centres undefined)	83.762%	63.163%	18.6%	Activity [5]: 77.09%; MST [5]: 32.16 days; Activity [6]: 3.86%; Activity [7]: 6.66%; inhibition (COLO 205 [8]): Active; inhibition (COLO 205 [9]): Active; Activity (COLO 205 [10]): Active; Activity (COLO 205 [11]): Active; Activity (COLO 205 [12]): Active; Activity (COLO 205 [13]): Active; IC50 (ACHN): 44.7 µg/mL (≈ 131 µM); IC50 (COLO 205 [14]): 20.7 µg/mL (≈ 60.6 µM); IC50 (HeLa [15]): 27.1 µg/mL (≈ 79 µM); IC50 (BT-549 [16]): 43 µg/mL (≈ 126 µM)
O=c1[nH]cc(F)c(=O)[nH]1 [FLUOROURACIL]				IC50 (ACHN): 9.87 µg/mL (≈ 75.9 µM); IC50 (COLO 205 [14]): 4.56 µg/mL (≈ 35.1 µM)
Cc1cc(=O)[nH]c2cc(N3C(=O)CSC3c3ccc(Br)cc3)ccc12 (centres undefined)	65.742%	42.663%	12.4%	
Cc1cc(=O)[nH]c2cc(N3C(=O)CSC3c3ccc(Br)s3)ccc12 (centres undefined)	33.267%	52.34%	24%	
Cc1cc(=O)[nH]c2cc(N3C(=O)CSC3c3cccnc3)ccc12 (centres undefined)	34.851%	29.032%	6.81%	
COc1ccc(C2SCC(=O)N2c2ccc3c(C)cc(=O)[nH]c3c2)cc1 (centres undefined)	47.326%	39.334%	21.4%	
Cc1ccc(C2SCC(=O)N2c2ccc3c(C)cc(=O)[nH]c3c2)o1 (centres undefined)	27.453%	31.114%	10.1%	
Cc1cc(=O)[nH]c2cc(N3C(=O)CSC3N3CCOCC3)ccc12 (centres undefined)	23.662%	25.274%	1.75%	
Cc1cc(=O)[nH]c2cc(N3C(=O)CSC3c3ccc(O)cc3)ccc12 (centres undefined)	68.91%	42.143%	22.9%	
Cc1cc(=O)[nH]c2cc(N3C(=O)CSC3/C=C/c3ccccc3)ccc12 (centres undefined)	42.057%	38.837%	20.8%	
Cc1cc(=O)[nH]c2cc(N3C(=O)CSC3c3cccc(Br)c3)ccc12 (centres undefined)	56.633%	40.062%	22.7%	
Cc1cc(=O)[nH]c2cc(N3C(=O)CSC3c3ccc([N+](=O)[O-])cc3)ccc12 (centres undefined)	54.851%	40.478%	25.2%	
Cc1cc(=O)[nH]c2cc(N3C(=O)CSC3c3ccccc3Br)ccc12 (centres undefined)	44.279%	38.709%	14%	
Cc1cc(=O)[nH]c2cc(N3C(=O)CSC3c3ccccc3)ccc12 (centres undefined)	74.85%	71.578%	17.8%	Activity [5]: 60.57%; MST [5]: 29.16 days; Activity [6]: 5.93%; Activity [7]: 10.65%; inhibition (COLO 205 [8]): Active; inhibition (COLO 205 [9]): Active; Activity (COLO 205 [10]): Active; Activity (COLO 205 [11]): Active; Activity (COLO 205 [12]): Active; Activity (COLO 205 [13]): Active; IC50 (ACHN): 78.9 µg/mL (≈ 234 µM); IC50 (COLO 205 [14]): 31.4 µg/mL (≈ 93.3 µM); IC50 (HeLa [15]): 35.1 µg/mL (≈ 104 µM); IC50 (BT-549 [16]): 39.3 µg/mL (≈ 117 µM)
Cc1cc(=O)[nH]c2cc(N3C(=O)CSC3c3ccccc3[N+](=O)[O-])ccc12 (centres undefined)	28.316%	44.953%	24.1%	
Cc1cc(=O)[nH]c2cc(N3C(=O)CSC3c3ccncc3)ccc12 (centres undefined)	20.343%	22.176%	7.62%	
